{"data": "Assay results collected from several papers", "SIRT3": "NAD-dependent protein deacetylase sirtuin-3, mitochondrial (SIRT3, Homo sapiens, UniProt Q9NTG7)", "TAF1 BD2": "Transcription initiation factor TFIID subunit 1, BD2 (TAF1, Homo sapiens, UniProt P21675)", "PTGS1": "Prostaglandin G/H synthase 1 (PTGS1, Ovis aries, UniProt P05979)", "MARK1": "Serine/threonine-protein kinase MARK1 (MARK1, Homo sapiens, UniProt Q9P0L2)", "note": "Protocols differ between the studies behind these lines."}
{"Structure (SMILES)": "CCCCC[C@@H]1CC(=O)c2cc(Cl)cc(Br)c2O1", "target": "SIRT3", "test": "enzyme activity, inhibitor, fluorescence", "conditions": "200 µM", "quantity": "inhibition", "value": "3.9%"}
{"Structure (SMILES)": "Cc1cnc(Nc2ccc(OCCN3CCCC3)cc2)nc1Nc1cccc(S(=O)(=O)NC(C)(C)C)c1", "target": "TAF1 BD2", "test": "thermal stability, DSF", "conditions": "10 µM", "quantity": "ΔTm", "value": "0.28 °C"}
{"Structure (SMILES)": "Oc1cccc(Nc2nc(-c3ccc(F)cc3F)cs2)c1", "target": "Type-2 angiotensin II receptor (AGTR2, Homo sapiens, UniProt P50052)", "test": "cell-free assay", "conditions": "10 µM", "quantity": "inhibition", "value": "-5.6%"}
{"Structure (SMILES)": "CN(C)C1CCN(CC#Cc2nn(C3CCCC3)c3nc(NCc4ccccc4)ncc23)C1 (stereo not shown)", "target": "Ephrin type-A receptor 3 (EPHA3, Homo sapiens, UniProt P29320)", "test": "enzyme activity, inhibitor, FRET", "conditions": "0.1 µM", "quantity": "inhibition", "value": "-6%"}
{"Structure (SMILES)": "CCCOc1ccc(OC)c(F)c1C(=O)c1ccc(C(=O)N[C@@H]2CNC[C@H]2NC(=O)c2ccc3[nH]ncc3c2)cc1", "target": "Serine/threonine-protein kinase MRCK alpha (CDC42BPA, Homo sapiens, UniProt Q5VT25)", "test": "enzyme activity, inhibitor", "conditions": "10 µM", "quantity": "remaining activity", "value": "-3%"}
{"Structure (SMILES)": "COc1cc(NC(C)=O)c(Cl)cc1C(=O)Nc1nccs1", "target": "D(1A) dopamine receptor (DRD1, Homo sapiens, UniProt P21728)", "test": "cell-free assay", "conditions": "10 µM", "quantity": "inhibition", "value": "-7.2%"}
{"Structure (SMILES)": "CCOCCOCCOCCNC(=S)NCCCC[C@H](NS(C)(=O)=O)C(=O)N[C@@H](C)C(=O)N[C@@H](CCCNC(=N)N)C(N)=O", "target": "SIRT3", "test": "enzyme activity, inhibitor", "conditions": "100 µM", "quantity": "inhibition", "value": "16%"}
{"Structure (SMILES)": "C[S+]([O-])c1ccc(-c2nc(-c3ccncc3)c(-c3ccc(F)cc3)[nH]2)cc1 (stereo not shown)", "target": "Transcription initiation factor TFIID subunit 1, BD1 (TAF1, Homo sapiens, UniProt P21675)", "test": "thermal stability, DSF", "conditions": "10 µM", "quantity": "ΔTm", "value": "-0.19 °C"}
{"Structure (SMILES)": "CCCCC#CCNC(=O)c1ccccc1SC(C)=O", "target": "PTGS1", "test": "enzyme activity, inhibitor, mass spectrometry", "quantity": "kinact", "value": "0.0367 s⁻¹"}
{"Structure (SMILES)": "NS(=O)(=O)c1ccc(CNc2ccnc(Nc3cccc(CN4CCOCC4)c3)n2)cc1", "target": "MARK1", "test": "enzyme activity, inhibitor, radiometric", "conditions": "1 µM", "quantity": "remaining activity", "value": "102%"}
{"Structure (SMILES)": "CCCCCc1cc(=O)c2cc(Cl)cc(Br)c2o1", "target": "SIRT3", "test": "enzyme activity, inhibitor, fluorescence", "conditions": "200 µM", "quantity": "inhibition", "value": "4.5%"}
{"Structure (SMILES)": "Oc1ccc(-c2nc(-c3ccncc3)c(-c3ccc(F)cc3)[nH]2)cc1", "target": "TAF1 BD2", "test": "thermal stability, DSF", "conditions": "10 µM", "quantity": "ΔTm", "value": "-0.06 °C"}
{"Structure (SMILES)": "Nc1ncnc2occ(-c3ccc(NC(=O)Nc4cc(C(F)(F)F)ccc4F)cc3)c12", "target": "Mitogen-activated protein kinase kinase kinase 6 (MAP3K6, Homo sapiens, UniProt O95382)", "test": "cell-free assay, inhibitor", "conditions": "20 µM", "quantity": "remaining signal", "value": "20%"}
{"Structure (SMILES)": "CCCCCC1CC(=O)c2cccc(Br)c2O1 (stereo not shown)", "target": "SIRT3", "test": "enzyme activity, inhibitor, fluorescence", "conditions": "200 µM", "quantity": "inhibition", "value": "6.7%"}
{"Structure (SMILES)": "Cc1nn(CC(F)(F)F)cc1Nc1ncc(C2CC2)c(NCCc2c[nH]cn2)n1", "target": "Mitogen-activated protein kinase kinase kinase 9 (MAP3K9, Homo sapiens, UniProt P80192)", "test": "enzyme activity, inhibitor, radiometric", "conditions": "1 µM", "quantity": "remaining activity", "value": "72%"}
{"Structure (SMILES)": "NS(=O)(=O)c1ccc(Nc2nc(-c3ccc(F)cc3)c3ccccc3n2)cc1", "target": "Transcription initiation factor TFIID subunit 1-like, BD2 (TAF1L, Homo sapiens, UniProt Q8IZX4)", "test": "binding, competition with immobilised ligand", "conditions": "1 µM", "quantity": "remaining binding", "value": "77%"}
{"Structure (SMILES)": "Cc1nn(CC(F)(F)F)cc1Nc1nccc(NCCCNC(=O)C2CCC2)n1", "target": "MARK1", "test": "enzyme activity, inhibitor, radiometric", "conditions": "1 µM", "quantity": "remaining activity", "value": "108%"}
{"Structure (SMILES)": "CCCCCCNC(=O)c1ccccc1SC(C)=O", "target": "PTGS1", "test": "enzyme activity, inhibitor", "quantity": "kinact", "value": "0.00035 s⁻¹"}
{"Structure (SMILES)": "Cc1cc2c(cc1N1C(=O)c3cccc4c(Cl)ccc(c34)C1=O)n(C)c(=O)n2C", "target": "Transcription initiation factor TFIID subunit 1-like, BD1 (TAF1L, Homo sapiens, UniProt Q8IZX4)", "test": "thermal stability, DSF", "conditions": "10 µM", "quantity": "ΔTm", "value": "-0.2 °C"}
